Experimental data: ChEMBL document CHEMBL4311940, “Design, Synthesis, and Biological Evaluation of 4-Methyl Quinazoline Derivatives as Anticancer Agents Simultaneously Targeting Phosphoinositide 3-Kinases and Histone Deacetylases” (J Med Chem, 2019)
Calls of active or inactive are those of the source. The rule behind the calls is not given here.

What was measured:
Homo sapiens [1] = species: Homo sapiens; assay: Selectivity ratio, ratio of IC50 for recombinant human His-tagged PIK3CG expressed in baculovirus expression system to recombinant human His-tagged PIK3CD/PIK3R1 expressed in baculovirus expression system
Homo sapiens [2] = species: Homo sapiens; assay: Inhibition of HDAC/PI3K in human HCT116 cells assessed as increase in cleaved PARP level at 0.02 to 0.5 uM after 16 hrs by Western blot analysis; format: cell-based
Outline: (§1)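 Immunoblot of HCT116 lysates (RIPA). 40 μg protein per lane on 10−12% SDS-PAGE, transferred to nitrocellulose, blocked 0.5 h in 5% milk/TBST. Primary antibodies 1:1000 overnight at 4 °C, secondary 1:1000 for 1 h, bands visualized by enhanced ECL.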

[3] = biological target: PI3-kinase p110-delta/p85-alpha (Homo sapiens, UniProt O00329); assay: Inhibition of recombinant human His-tagged PIK3CD/PIK3R1 expressed in baculovirus expression system using PIP2 as substrate incubated for 1 hr by ADP-glo assay
[4] = Drug level in BALB/c mouse plasma xenografted with human HGC27 cells at 100 mg/kg, po measured 0.5 hrs post last dose; format: ADME, organism-based
Outline: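 HGC-27 xenografted nude mice dosed po (0.5% cmc/Tween 80) or ip (saline); at end of treatment, 0.5 h after final dose, plasma and tumor tissue collected and compound concentration measured (ng/mL plasma, ng/g tumor).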

[5] = biological target: Phosphatidylinositol 4,5-bisphosphate 3-kinase catalytic subunit gamma isoform (Homo sapiens, UniProt P48736); assay: Binding affinity to wild-type human partial length PIK3CG (S144 to A1102 residues) expressed in mammalian expression system assessed as residual binding level at 1 uM by Kinomescan method relative to control
Outline: (§2)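 Kinomescan binding screen at 1 μM across 97 kinases.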

[6] = Drug metabolism in rat bile assessed as hydrolyzed metabolite formation at 0.74 mg/kg, iv after 1 hr by LC/MS/MS analysis; format: ADME, organism-based; settings: in vivo
Mus musculus [7] = assay: In vivo inhibition of PI3K in tumor of human HGC27 cells xenografted in athymic nude BALB/c mouse assessed as reduction in phosphorylated AKT expression at S473 residue by DAB staining based immunohistochemistry method; format: functional, organism-based
Outline: (§3)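 HGC-27 xenograft tumors from treated and vehicle mice immunostained for Ki67, Ac-H3 and p-AKT(S473) (200×); integrated optical density analysed; mean ± SEM, n = 5−7, one-way ANOVA versus vehicle.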

[8] = biological target: Dual specificity tyrosine-phosphorylation-regulated kinase 1B (Homo sapiens) (UniProt Q9Y463); assay: Binding affinity to wild-type human full length DYRK1B (M1 to S629 residues) expressed in bacterial expression system assessed as residual binding level at 1 uM by Kinomescan method relative to control; outline: as §2
Homo sapiens [9] = species: Homo sapiens; assay: Inhibition of HDAC/PI3K in human HCT116 cells assessed as increase in cleaved PARP level at 0.5 to 5 uM after 16 hrs by Western blot analysis; format: cell-based; outline: as §1
Mus musculus [10] = assay: In vivo inhibition of PI3K/HDAC in tumor of human HGC27 cells xenografted in athymic nude BALB/c mouse assessed as reduction in phosphorylated Ki67 expression by DAB staining based immunohistochemistry method; format: functional, organism-based; outline: as §3

Chain of PI3-kinase p110-delta/p85-alpha (P27986 whole entry): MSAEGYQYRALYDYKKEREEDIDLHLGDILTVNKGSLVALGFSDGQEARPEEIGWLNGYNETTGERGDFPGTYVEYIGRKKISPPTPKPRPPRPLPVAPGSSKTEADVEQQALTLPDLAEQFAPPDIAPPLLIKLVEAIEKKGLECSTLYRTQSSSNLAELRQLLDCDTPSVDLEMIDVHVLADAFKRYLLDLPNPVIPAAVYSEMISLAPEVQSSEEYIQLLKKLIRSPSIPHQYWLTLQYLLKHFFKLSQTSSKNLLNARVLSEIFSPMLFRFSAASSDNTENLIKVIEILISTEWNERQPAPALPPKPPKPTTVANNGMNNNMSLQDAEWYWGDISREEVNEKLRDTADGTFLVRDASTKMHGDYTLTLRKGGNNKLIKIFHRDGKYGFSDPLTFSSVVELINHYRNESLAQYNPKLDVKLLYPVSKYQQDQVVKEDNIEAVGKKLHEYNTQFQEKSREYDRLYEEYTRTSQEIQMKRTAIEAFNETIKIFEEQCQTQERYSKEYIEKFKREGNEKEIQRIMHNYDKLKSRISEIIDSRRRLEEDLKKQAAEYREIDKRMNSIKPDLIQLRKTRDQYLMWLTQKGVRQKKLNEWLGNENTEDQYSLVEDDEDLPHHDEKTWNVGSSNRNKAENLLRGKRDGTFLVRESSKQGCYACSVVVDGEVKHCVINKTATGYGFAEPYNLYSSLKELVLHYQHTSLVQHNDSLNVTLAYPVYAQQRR
Chain of PI3-kinase p110-delta/p85-alpha (O00329 whole entry): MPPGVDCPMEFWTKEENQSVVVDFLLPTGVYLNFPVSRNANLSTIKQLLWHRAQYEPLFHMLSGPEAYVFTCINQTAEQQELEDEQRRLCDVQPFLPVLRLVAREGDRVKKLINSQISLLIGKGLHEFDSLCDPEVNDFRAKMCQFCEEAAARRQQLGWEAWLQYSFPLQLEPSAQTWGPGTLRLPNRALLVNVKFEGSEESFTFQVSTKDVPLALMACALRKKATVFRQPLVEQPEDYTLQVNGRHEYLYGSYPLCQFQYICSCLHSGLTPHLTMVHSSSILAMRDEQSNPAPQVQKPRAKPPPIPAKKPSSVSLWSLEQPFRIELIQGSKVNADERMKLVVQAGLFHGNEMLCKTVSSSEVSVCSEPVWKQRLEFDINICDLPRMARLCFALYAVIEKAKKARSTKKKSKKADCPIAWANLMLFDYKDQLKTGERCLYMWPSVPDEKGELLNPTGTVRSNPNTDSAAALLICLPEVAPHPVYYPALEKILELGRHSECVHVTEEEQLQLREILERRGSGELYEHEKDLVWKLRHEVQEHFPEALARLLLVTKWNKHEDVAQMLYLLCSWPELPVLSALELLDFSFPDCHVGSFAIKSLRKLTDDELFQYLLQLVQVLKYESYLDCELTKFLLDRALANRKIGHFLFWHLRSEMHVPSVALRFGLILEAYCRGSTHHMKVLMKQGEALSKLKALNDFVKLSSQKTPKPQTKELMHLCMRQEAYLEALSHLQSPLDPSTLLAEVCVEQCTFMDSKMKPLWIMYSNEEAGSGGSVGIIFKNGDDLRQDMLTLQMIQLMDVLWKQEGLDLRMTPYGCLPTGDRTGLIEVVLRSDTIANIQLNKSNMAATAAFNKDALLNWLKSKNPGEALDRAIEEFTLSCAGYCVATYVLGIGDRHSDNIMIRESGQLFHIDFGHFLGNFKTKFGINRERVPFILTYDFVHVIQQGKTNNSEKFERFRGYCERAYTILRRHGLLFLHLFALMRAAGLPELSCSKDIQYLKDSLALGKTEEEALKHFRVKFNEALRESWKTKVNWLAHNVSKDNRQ
Chain of Phosphatidylinositol 4,5-bisphosphate 3-kinase catalytic subunit gamma isoform (P48736 whole entry, looked up, the tested form may be a part, canonical isoform): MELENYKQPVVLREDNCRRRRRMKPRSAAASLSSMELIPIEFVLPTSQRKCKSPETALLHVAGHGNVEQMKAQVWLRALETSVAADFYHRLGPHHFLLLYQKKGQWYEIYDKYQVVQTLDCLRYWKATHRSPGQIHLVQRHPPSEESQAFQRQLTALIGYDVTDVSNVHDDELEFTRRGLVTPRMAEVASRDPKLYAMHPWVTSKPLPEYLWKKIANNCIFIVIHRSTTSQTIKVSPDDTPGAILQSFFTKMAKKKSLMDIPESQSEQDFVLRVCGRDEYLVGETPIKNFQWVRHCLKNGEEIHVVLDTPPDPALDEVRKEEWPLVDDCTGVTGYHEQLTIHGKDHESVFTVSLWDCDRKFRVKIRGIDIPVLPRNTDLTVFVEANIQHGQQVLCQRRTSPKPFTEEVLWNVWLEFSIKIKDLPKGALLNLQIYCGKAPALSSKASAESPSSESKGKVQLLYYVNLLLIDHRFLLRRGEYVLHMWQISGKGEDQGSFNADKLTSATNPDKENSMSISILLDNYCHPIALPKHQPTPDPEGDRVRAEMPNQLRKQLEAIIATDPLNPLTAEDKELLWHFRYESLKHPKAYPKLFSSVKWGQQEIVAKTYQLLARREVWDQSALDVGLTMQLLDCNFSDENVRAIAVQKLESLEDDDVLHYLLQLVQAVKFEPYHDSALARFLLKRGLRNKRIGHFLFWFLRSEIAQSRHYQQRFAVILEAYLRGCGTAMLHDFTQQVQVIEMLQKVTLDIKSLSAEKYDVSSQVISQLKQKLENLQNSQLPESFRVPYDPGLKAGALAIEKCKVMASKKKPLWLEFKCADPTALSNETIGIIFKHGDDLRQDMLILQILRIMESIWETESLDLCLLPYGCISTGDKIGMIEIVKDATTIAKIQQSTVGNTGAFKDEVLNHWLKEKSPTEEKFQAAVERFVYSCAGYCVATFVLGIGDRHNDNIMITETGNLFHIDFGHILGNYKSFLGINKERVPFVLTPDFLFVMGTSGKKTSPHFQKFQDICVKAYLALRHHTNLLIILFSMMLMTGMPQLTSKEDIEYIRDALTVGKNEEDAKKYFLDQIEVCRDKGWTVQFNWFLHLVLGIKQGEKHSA
Chain of Dual specificity tyrosine-phosphorylation-regulated kinase 1B (Homo sapiens) (Q9Y463 whole entry, looked up, the tested form may be a part): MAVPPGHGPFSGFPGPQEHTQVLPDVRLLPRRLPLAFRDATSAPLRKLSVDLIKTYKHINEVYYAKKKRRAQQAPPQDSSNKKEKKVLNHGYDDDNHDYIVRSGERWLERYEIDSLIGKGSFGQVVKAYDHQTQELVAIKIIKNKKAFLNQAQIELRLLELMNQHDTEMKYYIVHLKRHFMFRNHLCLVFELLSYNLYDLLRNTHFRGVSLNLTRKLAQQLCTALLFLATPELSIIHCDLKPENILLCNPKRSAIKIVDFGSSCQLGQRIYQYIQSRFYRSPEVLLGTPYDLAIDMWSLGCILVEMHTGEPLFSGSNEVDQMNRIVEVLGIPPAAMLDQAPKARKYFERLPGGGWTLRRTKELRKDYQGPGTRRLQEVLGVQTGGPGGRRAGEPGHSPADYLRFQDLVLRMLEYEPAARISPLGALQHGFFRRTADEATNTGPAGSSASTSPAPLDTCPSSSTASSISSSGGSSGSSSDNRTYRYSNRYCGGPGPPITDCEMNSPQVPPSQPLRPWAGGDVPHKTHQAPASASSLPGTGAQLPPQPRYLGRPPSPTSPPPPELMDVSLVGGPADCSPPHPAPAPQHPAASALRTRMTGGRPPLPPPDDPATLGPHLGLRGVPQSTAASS

Structure (SMILES): COc1ccc(-c2cc(OCCN(C)c3ncc(C(=O)NO)cn3)c3ncnc(C)c3c2)cn1
- Ratio IC50 (Homo sapiens [1]): > 5
- inhibition (Homo sapiens [2]): Active
- IC50 [3]: 29 nM

Structure (SMILES): COc1ncc(-c2cc(OCCCCCCC(=O)NO)c3ncnc(C)c3c2)cc1F
- concentration at 0.5 h [4]: 179 ng/mL
- Activity [5]: 1.4%
- Drug metabolism [6]: Metabolite_Detected
- inhibition (Mus musculus [7]): Active
- Activity [8]: 29%
- inhibition (Homo sapiens [9]): Active
- inhibition (Mus musculus [10]): Active
